{
  "source": "ChEMBL document CHEMBL4038317",
  "about": "“Discovery of a Benzamide Derivative That Protects Pancreatic β-Cells against Endoplasmic Reticulum Stress” (J Med Chem, 2017)",
  "key": {"[1]": {"tested_on": "INS1", "experiment": "Cytoprotective activity against tunicamycin ER stress-induced apoptosis in rat INS-1 cells assessed as viable cells at 0.1 uM after 48 hrs by phase contrast microscopic analysis", "assay_type": "functional, cell-based", "method_in_brief": "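INS-1 cells were exposed to tunicamycin 0.1 μg/mL with compound (0.1 μM) or DMSO for 48 h. Live-cell phase-contrast images were taken at 10×; 3 independent experiments.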"}, "[2]": {"tested_on": "Beta-TC6", "experiment": "Cytoprotective activity in mouse BetaTC6 cells assessed as protection against tunicamycin-induced ER stress-mediated reduction in cell viability after 3 days by CellTiter-Glo assay", "assay_type": "functional, cell-based", "method_in_brief": "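βTC6 cells, 3×10^3 per well, were exposed to tunicamycin 0.3 μg/mL with compound or DMSO for 72 h. Intracellular ATP was read by luminescence and expressed as fold of no-tunicamycin cells. Triplicate wells, three independent experiments.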"}, "[3]": {"tested_on": "INS1", "experiment": "Protection against tunicamycin ER stress-induced suppression of INS2 mRNA expression in rat INS-1 cells up to 1 uM after 24 hrs by qRT-PCR analysis", "assay_type": "functional, cell-based", "method_in_brief": "(§1)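 INS-1 cells were exposed to tunicamycin 0.1 μg/mL with compound or DMSO for 24 h. INS1, INS2, PDX1 and MafA mRNA were measured by qRT-PCR and normalized to cyclophilin A by the comparative Ct method. Triplicate wells, 3 independent experiments.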"}, "[4]": {"tested_on": "INS1", "experiment": "Cytoprotective activity in rat INS-1 cells assessed as protection against tunicamycin-induced ER stress-mediated reduction in cell viability after 3 days by CellTiter-Glo assay relative tunicamycin", "assay_type": "functional", "settings": "INS1, 72 h", "method_in_brief": "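INS-1 cells, 3×10^3 per well, were co-treated with tunicamycin 0.1 μg/mL and compound for 72 h. Viability was read as intracellular ATP by luminescence and expressed as fold of no-tunicamycin cells. EC50 and maximum activity were taken as the increase in viability versus tunicamycin alone. Triplicate wells, three independent experiments.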"}, "[5]": {"tested_on": "INS1", "experiment": "Protection against tunicamycin ER stress-induced suppression of glucose-stimulated insulin secretion in rat INS-1 cells after 24 hrs by ELISA", "assay_type": "functional, cell-based", "method_in_brief": "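INS-1 cells were given tunicamycin 0.1 μg/mL and compound for 24 h, preincubated 1 h in KRBH (pH 7.4, 2% BSA) with 2.5 mM glucose, then given 1 h at low or high glucose. Secreted insulin was measured by ELISA and corrected for total protein (Bradford). Triplicate wells, three independent experiments.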"}, "[6]": {"target": "T1, Eukaryotic translation initiation factor 2-alpha kinase 3 (Rattus norvegicus) (UniProt Q9Z1Z1)", "T1 sequence (whole entry)": "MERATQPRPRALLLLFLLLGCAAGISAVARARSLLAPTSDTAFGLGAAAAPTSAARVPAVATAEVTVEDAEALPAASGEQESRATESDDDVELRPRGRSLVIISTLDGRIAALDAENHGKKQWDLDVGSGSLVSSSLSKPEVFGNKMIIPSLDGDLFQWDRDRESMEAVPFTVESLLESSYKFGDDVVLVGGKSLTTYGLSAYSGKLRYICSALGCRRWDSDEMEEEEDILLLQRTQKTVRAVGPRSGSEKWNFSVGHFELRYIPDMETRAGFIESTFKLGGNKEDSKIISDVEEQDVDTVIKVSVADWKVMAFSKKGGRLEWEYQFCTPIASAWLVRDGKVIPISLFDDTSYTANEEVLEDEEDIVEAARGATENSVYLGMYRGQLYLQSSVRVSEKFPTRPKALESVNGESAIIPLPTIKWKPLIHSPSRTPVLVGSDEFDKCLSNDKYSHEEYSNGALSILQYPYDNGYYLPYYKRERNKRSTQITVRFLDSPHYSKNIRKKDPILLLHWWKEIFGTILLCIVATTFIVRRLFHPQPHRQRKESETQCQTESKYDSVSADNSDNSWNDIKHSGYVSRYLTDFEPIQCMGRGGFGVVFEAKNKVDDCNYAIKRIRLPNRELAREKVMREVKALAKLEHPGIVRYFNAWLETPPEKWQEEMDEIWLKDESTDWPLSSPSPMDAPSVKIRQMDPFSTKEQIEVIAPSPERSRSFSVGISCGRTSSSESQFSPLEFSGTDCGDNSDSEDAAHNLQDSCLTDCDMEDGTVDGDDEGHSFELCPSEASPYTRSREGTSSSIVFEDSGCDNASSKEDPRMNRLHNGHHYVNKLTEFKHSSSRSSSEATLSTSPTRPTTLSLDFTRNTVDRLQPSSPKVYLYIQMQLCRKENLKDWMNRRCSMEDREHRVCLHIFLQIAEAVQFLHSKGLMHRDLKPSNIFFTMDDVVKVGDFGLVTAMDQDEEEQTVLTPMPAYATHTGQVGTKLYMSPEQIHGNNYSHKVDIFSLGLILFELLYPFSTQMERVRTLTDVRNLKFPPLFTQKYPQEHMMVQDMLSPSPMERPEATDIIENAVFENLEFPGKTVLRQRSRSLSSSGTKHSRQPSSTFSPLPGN", "experiment": "Inhibition of tunicamycin ER stress-induced PERK activation in rat INS-1 cells assessed as suppression of tunicamycin-induced increase in ATF4 protein levels up to 10 uM after 8 hrs by Western blot analysis", "assay_type": "cell-based", "method_in_brief": "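INS-1 cells were exposed to tunicamycin 0.1 μg/mL with compound or DMSO for 8 h. Lysates were immunoblotted for ATF4 and CHOP (1:1000). Bands were quantified by densitometry and normalized to α-tubulin; 3 independent experiments.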"}, "[7]": {"tested_on": "Beta-TC6", "experiment": "Cytotoxicity against mouse BetaTC6 cells assessed as reduction in cell viability up to 40 uM after 3 days by CellTiter-Glo assay", "assay_type": "cell-based", "settings": "beta-tc6, 72 h"}, "[8]": {"tested_on": "INS1", "experiment": "Protection against tunicamycin ER stress-induced suppression of PDX1 mRNA expression in rat INS-1 cells up to 1 uM after 24 hrs by qRT-PCR analysis", "assay_type": "functional, cell-based", "method_in_brief": "as §1"}, "[9]": {"tested_on": "Mus musculus", "experiment": "Antidiabetic activity in STZ-induced diabetic C57BL/6 mouse model assessed as total pancreatic islet beta-cell area at 5 mg/kg, ip administrated qd with streptozotocin for 5 days followed by compound administration alone for 2 more weeks by DAPI-staining based confocal microscopic analysis (reference value: 30.2 +/- 7.9%)", "assay_type": "functional", "method_in_brief": "(§2)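 At the end of treatment in the STZ mouse model, pancreases were formalin-fixed, paraffin-embedded and serially sectioned at 100 μm intervals. Six sections were stained for insulin and glucagon with DAPI counterstain and imaged by confocal microscopy. Insulin-positive cells demarcated islets; total islet area per section and cells per islet were quantified.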"}, "[10]": {"tested_on": "Mus musculus", "experiment": "Toxicity in STZ-induced diabetic C57BL/6 mouse model assessed as effect on alpha-cells at 5 mg/kg, ip administrated qd with streptozotocin for 5 days followed by compound administration alone for 2 more weeks by DAPI-staining based confocal microscopic analysis", "assay_type": "organism-based", "settings": "in vivo, 120 h", "method_in_brief": "as §2"}, "[11]": {"target": "T1, Eukaryotic translation initiation factor 2-alpha kinase 3 (Rattus norvegicus)", "experiment": "Inhibition of PERK activation in rat INS-1 cells assessed as suppression of tunicamycin-induced increase in ATF4 mRNA levels up to 10 uM after 8 hrs by qRT-PCR analysis", "assay_type": "cell-based", "method_in_brief": "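INS-1 cells, 4×10^5 per well, were exposed to tunicamycin 0.1 μg/mL with compound or DMSO for 8 h. qRT-PCR for ATF4, CHOP, Bip, GRP94, or spliced XBP1 using splicing-specific primers. Values were normalized to cyclophilin A by ΔΔCt and given as fold over untreated control. Triplicate wells, 3 independent experiments.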"}, "[12]": {"tested_on": "INS1", "experiment": "Cytoprotective activity against tunicamycin ER stress-induced apoptosis in rat INS-1 cells assessed as TUNEL positive cells at 0.1 to 1 uM after 24 hrs by TUNEL/DAPI-based microscopic analysis (reference value: 7%)", "assay_type": "functional"}},
  "note": "The source made the active and inactive calls. No cut-off for these calls is given here.",
  "data": [
    {"smiles": "O=C(NCc1ccc(C(F)(F)F)cc1)c1cccc(CN2CCCCC2)c1", "values": [
      {"measurement": "Activity", "setting": "[1]", "value": "Active"},
      {"measurement": "Activity", "setting": "[2]", "value": "Dose-dependent effect"},
      {"measurement": "Activity", "setting": "[3]", "value": "Active"},
      {"measurement": "Emax", "setting": "[4]", "value": 97, "unit": "%"},
      {"measurement": "Activity", "setting": "[5]", "value": "Active"},
      {"measurement": "inhibition", "setting": "[6]", "value": "Active"},
      {"measurement": "Activity", "setting": "[7]", "value": "Non-Toxic"},
      {"measurement": "Activity", "setting": "[8]", "value": "Active"},
      {"measurement": "Activity", "setting": "[9]", "value": 67.4, "unit": "%"},
      {"measurement": "Activity", "setting": "[10]", "value": "Non-Toxic"},
      {"measurement": "inhibition", "setting": "[11]", "value": "Active"},
      {"measurement": "Activity", "setting": "[12]", "value": 0.5, "unit": "%"}
    ]}
  ]
}
